Assay [1] concerns Human alphaherpesvirus 2. Nature of the assay: Antiviral activity against HHV-2 VR-734-G infected in African green monkey Vero cells assessed as reduction of viral titer at maximal non-toxic concentration after 72 hrs by crystal violet staining assay relative to control. It is filed as functional. The gist of the method: (§1)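 End-point titration on Vero monolayers (2.0 × 10^4 cells/well, ≥80% confluent) with 10 TCID50 virus. Virus–compound mixtures (6.25–50 μg/mL) in DMEM/2% FBS with CMC (1% for HHV-1, 0.5% for HHV-2) were held 15 min at room temperature. Incubation was 48 h (HHV-1) or 72 h (HHV-2) at 37 °C, then formaldehyde/crystal violet staining and plaque counting. Read-out is the viral titer reduction factor. Two experiments in quadruplicate.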

Assay [2] has as its system Vero. Briefly: Cytotoxicity against African green monkey Vero cells assessed as inhibition of cell proliferation after 72 hrs. The format is cell-based. The following applies: Chlorocebus sabaeus.
The test system of assay [3] is Human alphaherpesvirus 1. Nature of the assay: Antiviral activity against HHV-1 CDC Atlanta infected in African green monkey Vero cells assessed as reduction in plaque formation administered post viral infection after 72 hrs by crystal violet staining technique. It is filed as functional, organism-based. The following applies: Human alphaherpesvirus 1, CDC Atlanta, Vero, 72 h; read-out: EC50. Put shortly: (§2)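 Plaque reduction on Vero monolayers (2.5 × 10^4 cells/well) infected with 100 PFU/well. Pre-infection arm: virus–compound mixture added for 1 h at 37 °C, PBS wash, then CMC overlay. Post-infection arm: virus adsorbed 1 h, washed, then compound given in CMC. CMC was 1% for HHV-1, 0.75% for HHV-2 and 2% for DENV-2. Plates ran 72 h (HHV) or 8 days (DENV-2) before crystal violet staining. EC50 came from linear regression over ≥4 dilutions in quadruplicate.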

Assay [4] relates to Human alphaherpesvirus 1. Nature of the assay: Antiviral activity against HHV1 CDC Atlanta infected in African green monkey Vero cells assessed as reduction of viral titer at maximal non-toxic concentration after 48 hrs by crystal violet staining assay relative to control. The format is functional. The gist of the method:
as §1

The test system of assay [5] is Human alphaherpesvirus 2. Nature of the assay: Antiviral activity against HHV-2 VR-734-G infected in African green monkey Vero cells assessed as reduction in plaque formation administered post viral infection after 72 hrs by crystal violet staining technique. To be noted: Human alphaherpesvirus 2, VR-734-G. The format is functional, organism-based. Put shortly: as §2

Assay [6] has as its system Human alphaherpesvirus 2. Nature of the assay: Antiviral activity against HHV-2 VR-734-G infected in African green monkey Vero cells assessed as maximal non toxic concentration causing reduction of viral titer after 72 hrs by crystal violet staining assay. The format is functional. Put shortly: as §1
A short description of assay [7]: Cytotoxicity against human U937 cells assessed as cell growth inhibition after 48 hrs by MTT assay. To be noted: U-937, 48 h. The format is functional, cell-based. The gist of the method:
(§3)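 MTT assay. Vero and HeLa cells plated at 2.0 × 10^4/well and preincubated 24 h; Jurkat and U937 plated at 3.0 × 10^4/well. Compounds were applied 48 h at 37 °C, 5% CO2, with 0.05% DMSO. Absorbance read at 570 nm and IC50 taken by linear regression. Values are the geometric mean of two experiments in quadruplicate.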
(In general: Tetrazolium dyes change colour on reduction, which living cells bring about.)

Assay [8] deals with Aspergillus terreus. Nature of the assay: Antifungal activity against Aspergillus terreus CDC 317 assessed as microbial growth inhibition by microdilution assay. The format is functional, organism-based. The gist of the method:
(§4)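 Broth microdilution under CLSI M38-A with modifications, in duplicate, at final compound concentrations of 50–3.125 μg/mL. […] Values are the geometric mean of duplicate tests in three assays. Assay DMSO was 0.05%.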
Background: Broth dilution looks for growth in wells or tubes with falling amounts of substance.

In assay [9] the test system is Aspergillus flavus. Briefly: Antifungal activity against Aspergillus flavus ATCC 204304 assessed as microbial growth inhibition by microdilution assay. The format is functional, organism-based. The gist of the method:
as §4

In assay [10] the test system is Vero. Briefly: Cytotoxicity against African green monkey Vero cells assessed as cell growth inhibition after 48 hrs by MTT assay. It is filed as cell-based. The following applies: Chlorocebus sabaeus. Put shortly:
as §3

Assay [11] relates to Fusarium oxysporum. Briefly: Antifungal activity against Fusarium oxysporum ATCC 48112 assessed as microbial growth inhibition after 48 hrs by microdilution assay. The format is functional, organism-based. Put shortly:
as §4

For assay [12], the system named is HeLa. Nature of the assay: Cytotoxicity against human HeLa cells assessed as cell growth inhibition after 48 hrs by MTT assay. It is filed as functional, cell-based. Put shortly: as §3
Assay [13] relates to Aspergillus fumigatus. Nature of the assay: Antifungal activity against Aspergillus fumigatus ATCC 204305 assessed as microbial growth inhibition by microdilution assay. It is filed as functional, organism-based. Put shortly: as §4
The subject of assay [14] is Jurkat. Nature of the assay: Selectivity index, ratio of IC50 for African green monkey Vero cells to IC50 for human Jurkat cells. It is filed as functional. The gist of the method:
(§5)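 SI calculated as Vero IC50 divided by HeLa, Jurkat or U937 IC50, all from the 48 h MTT assay.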

The subject of assay [15] is Jurkat. Briefly: Cytotoxicity against human Jurkat cells assessed as cell growth inhibition after 48 hrs by MTT assay. It is filed as functional, cell-based. Put shortly:
as §3

Assay [16] deals with Candida parapsilosis. Nature of the assay: Antifungal activity against Candida parapsilosis ATCC 22019 assessed as microbial growth inhibition after 24 hrs by microdilution assay. It is filed as functional, organism-based. The gist of the method: (§6)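 Yeast microdilution by the AFST-EUCAST method at an inoculum of 1–5 × 10^5 CFU/mL, final compound concentrations 50–3.125 μg/mL, in duplicate. MIC is the lowest concentration giving 90% growth reduction after 24 h at 35 °C. Untreated inoculum served as negative control. Values are the geometric mean of duplicate tests in three assays.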

Assay [17] deals with Candida tropicalis. Briefly: Antifungal activity against Candida tropicalis ATCC 200956 assessed as microbial growth inhibition after 24 hrs by microdilution assay. The format is functional, organism-based. The gist of the method: as §6
Assay [18] deals with Candida albicans. Nature of the assay: Antifungal activity against Candida albicans […] assessed as microbial growth inhibition after 24 hrs by microdilution assay. The format is functional, organism-based. Put shortly:
as §6

The subject of assay [19] is Vero. Briefly: Selectivity index, ratio of IC50 for African green monkey Vero cells to IC50 for human U937 cells. The format is functional. Put shortly:
as §5

Assay [20] has as its system HeLa. Briefly: Selectivity index, ratio of IC50 for African green monkey Vero cells to IC50 for human HeLa cells. It is filed as functional. Put shortly: as §5

Activity calls are given as the source filed them. No cut-off for these calls is given here.

The IC50 is the concentration that gives 50% inhibition. The EC50 is the concentration giving half of the maximal effect. For the compound `Nc1nc2c(ncn2COCCO)c(=O)[nH]1` [ACYCLOVIR], the results for the “fold change (FC)” value in assay [1] and in [4] were 1000 and 10000, respectively. Also, the IC50 in assay [2] is more than 1700 µM. For the same compound, the figures for the EC50 in assay [3] and in assay [5] were 2.2 µM and 0.27 µM, respectively. Besides, the MNTD in assay [6] amounted to 6.7 µM.
As to `CC(C)c1cc2c(cc1O)[C@@]1(C)CCC[C@@](C)(CN)[C@@H]1CC2`, the IC50 in assay [7] is more than 80 µM; in assay [10], 39.8 µM; in [12] it was more than 80 µM; in [15] it was 49.4 µM. The result in [8], in assay [9], in [11], in assay [13], in assay [16] and in assay [17] was inactive. Moreover, the outcome in [18] was inactive. Besides, the “Ratio IC50” value in assay [14] came out at 0.8.
As to `COc1cccc2c1C(=O)c1c(O)c3c(c(O)c1C2=O)C[C@@](O)(C(=O)CO)C[C@@H]3O[C@H]1C[C@H](N)[C@H](O)[C@H](C)O1` [DOXORUBICIN], the IC50 in assay [7] was found to be 0.077 µM; in [10], 1.93 µM; in assay [12] it was 0.834 µM; in assay [15], 0.012 µM.
As for `CC(=O)Oc1cc2c(cc1C(C)C)/C(=N\S(=O)(=O)c1ccc(C)cc1)C[C@H]1[C@](C)(CN3C(=O)c4c(Cl)c(Cl)c(Cl)c(Cl)c4C3=O)CCC[C@]21C`, the IC50 in assay [7], in assay [12] and in assay [15] was more than 30 µM in each case. In addition, the outcome in assay [8], in assay [9], in assay [11], in [13], in assay [16] and in assay [17] was inactive. Also, the outcome in assay [18] was inactive.
For the compound `CC(=O)Oc1cc2c(cc1C(C)C)C(=O)C[C@H]1[C@](C)(CN3C(=O)c4c(Cl)c(Cl)c(Cl)c(Cl)c4C3=O)CCC[C@]21C`, the IC50 in assay [7] is 8.3 µM; in assay [10], more than 320 µM; in assay [12], 7.3 µM; in assay [15] it was 12.3 µM. Moreover, the result in assay [8], in [9], in assay [11], in assay [13], in assay [16] and in assay [17] was inactive. Besides, the result in assay [18] was inactive. In addition, the figures for the “Ratio IC50” value in assay [19], in assay [20] and in assay [14] were more than 38.5, more than 43.8 and more than 26, respectively.
Consider `CC(C)c1cc2c(cc1O)[C@@]1(C)CCC[C@@](C)(CN3C(=O)c4c(Cl)c(Cl)c(Cl)c(Cl)c4C3=O)[C@@H]1CC2`, for which the IC50 in [7] was more than 40 µM; in [10], 267 µM; in assay [12] it was 29 µM; in assay [15] it was 21.9 µM. Also, the result in assay [8], in assay [9], in assay [11], in assay [13], in assay [16] and in [17] was inactive. For the same compound, in assay [18], the outcome was inactive. The “Ratio IC50” value in assay [20] came out at 9.2; in assay [14] it was 12.2.
On to `Cc1ccc(S(=O)(=O)NC[C@]2(C)CCC[C@]3(C)c4cc(O)c(C(C)C)cc4CC[C@@H]23)cc1`, for which the IC50 in assay [7] was 36 µM; in assay [10], 82.5 µM; in [12] it was more than 50 µM; in assay [15], 30.9 µM. For the same compound, the result in assay [8], in [9], in assay [11], in assay [13], in [16] and in assay [17] was inactive. Besides, the result in assay [18] was inactive. Besides, the results for the “Ratio IC50” value in assay [19] and in [14] were 2.3 and 2.7, respectively.
On to `CC(C)c1cc2c(cc1O)[C@@]1(C)CCCC(C)(C)[C@@H]1CC2` [FERRUGINOL], for which the IC50 in assay [7] is 21.3 µM; in assay [10], 90.4 µM; in assay [12], 64.9 µM; in assay [15], 48.2 µM. Also, the result in [8], in assay [9], in assay [11], in assay [13], in assay [16] and in [17] was inactive. In assay [18], the result was inactive. The “Ratio IC50” value in [19] was 4.2; in [20] it was 1.4; in [14] it was 1.9.
Consider `CC(=O)Oc1cc2c(cc1C(C)C)CC[C@H]1[C@](C)(CN3C(=O)c4ccccc4C3=O)CCC[C@]21C`, for which the IC50 in assay [7], in assay [12] and in assay [15] was more than 50 µM each time. The result in assay [8], in [9], in assay [11], in assay [13], in [16] and in assay [17] was inactive. Moreover, the result in assay [18] was inactive.
Consider `CC(=O)Oc1cc2c(cc1C(C)C)CC[C@H]1[C@](C)(CN3C(=O)c4c(Cl)c(Cl)c(Cl)c(Cl)c4C3=O)CCC[C@]21C`, for which the half-inhibitory concentration (IC50) in assay [7], in assay [12] and in assay [15] was more than 40 µM in each case. For the same compound, the result in assay [8], in assay [9], in assay [11], in assay [13], in [16] and in assay [17] was inactive. Besides, in assay [18], the result was inactive.
For `CC(=O)O[C@H]1C(=O)[C@@]2(C)[C@H]([C@H](OC(=O)c3ccccc3)[C@]3(O)C[C@H](OC(=O)[C@H](O)[C@@H](NC(=O)c4ccccc4)c4ccccc4)C(C)=C1C3(C)C)[C@]1(OC(C)=O)CO[C@@H]1C[C@@H]2O` [PACLITAXEL], the IC50 in assay [10] was 0.65 µM; in assay [12], 0.099 µM; in [15], 0.0005 µM.
